In ChEMBL document CHEMBL4196163, “In Silico Identification of Piperidinyl-amine Derivatives as Novel Dual Binders of Oncogene c-myc/c-Kit G-quadruplexes” (ACS Med Chem Lett, 2018):
The source made the active and inactive calls. The rule behind the calls is not given here.

Assays:
[1] = system: Quadruplex DNA; test: Stabilization of c-Kit G-quadruplex DNA (unknown origin) by circular dichroism method; type: nucleic-acid assay
[2] = system: Quadruplex DNA; test: Binding affinity to 5'-Dabcyl/3'-FM labeled c-myc G-quadruplex DNA (unknown origin) assessed as change in melting temperature at 20 uM by fluorescence assay; type: nucleic-acid assay
In short: (§1)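 Fluorescence melting of end-labelled oligonucleotides matching the c-myc and c-Kit G4 sequences used in the virtual screen. Melting profiles were recorded with and without increasing ligand concentrations.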

[3] = system: Quadruplex DNA; test: Stabilization of c-myc G-quadruplex DNA (unknown origin) by circular dichroism method; type: nucleic-acid assay
[4] = system: Quadruplex DNA; test: Binding affinity to 5'-Dabcyl/3'-FM labeled c-Kit G-quadruplex DNA (unknown origin) assessed as change in melting temperature at 20 uM by fluorescence assay; type: nucleic-acid assay; in short: as §1
[5] = system: HGC-27; test: Cytotoxicity against human HGC27 cells assessed as reduction in cell viability after 72 hrs by Alamar blue assay; type: functional, cell-based; settings: for IC50: HGC-27, 72 h
In short: (§2)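 Cells were exposed to the compound for 72 h, and viability was read by Alamar Blue. IC50 values were taken from dose-response curves, with linear regression coefficients (R2) reported.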

[6] = system: dsDNA; test: Binding affinity to double stranded DNA (unknown origin) assessed as change in melting temperature at 20 uM by fluorescence assay; type: nucleic-acid assay
[7] = (§3) Cytotoxicity against human HMC-1.2 cells assessed as reduction in cell viability after 72 hrs by Alamar blue assay; type: functional, cell-based; in short: as §2
[8] = species: Homo sapiens; test: as §3; type: functional, cell-based; in short: as §2
[9] = system: Quadruplex DNA; test: Stabilization of 5'-biotinylated c-Kit G-quadruplex DNA (unknown origin) by surface plasmon resonance assay; type: nucleic-acid assay

| SMILES | Activity [1] | ΔTm [2] | Activity [3] | ΔTm [4] | Activity [5] | IC50 [5] | ΔTm [6] | IC50 [7] | Activity [8] | Activity [6] | Activity [9] | Kd [1] |
| --- | --- | --- | --- | --- | --- | --- | --- | --- | --- | --- | --- | --- |
| Cc1cc(-c2ccc(CNCC3CCNCC3)o2)ccc1Br | Active | 2 °C | Active | 3 °C | Dose-dependent effect | 2550 nM | 1.5 °C | 2560 nM | Dose-dependent effect |  |  |  |
| CCn1cc(C(NC(=O)CCCN)c2ccc(F)cc2)c2ccncc21 (stereo not drawn) |  | 0.4 °C |  | 1.1 °C |  |  |  |  |  | inactive |  |  |
| CC(C)CC(N)C(=O)NC1CCN(C(=O)Cn2ccc3ccncc32)CC1 (stereo not drawn) |  | 0.1 °C |  | 0.3 °C |  |  |  |  |  | inactive |  |  |
| Cc1ccc(COc2ccc(CNCC3CCNCC3)cc2)cc1 | Active | 1.3 °C | Active | 2.3 °C | Dose-dependent effect | 4220 nM |  | 4000 nM | Dose-dependent effect | inactive | Dose-dependent effect |  |
| CCOc1cc(CNCC2CCNCC2)ccc1OCc1ccc(Cl)cc1 |  | 5.4 °C | Active | 3.2 °C | Dose-dependent effect | 2370 nM |  | 2560 nM | Dose-dependent effect | inactive | Dose-dependent effect | 18 µM |
| CC(C)(N)C(=O)NC1CCN(C(=O)Cn2ccc3ccncc32)CC1 |  | 0.6 °C |  | 0.1 °C |  |  |  |  |  | inactive |  |  |
